An excerpt weighted towards active compounds, which were near 4.3% of everything screened.
Rin1-Abl PPI inh: inhibitors of human Rin1-Abl protein interaction | P00519+Q13671 | TR-FRET Rin1/Abl binding, biochemical | inhibition, % at 7.35 µM | actives 0.4% (n = 360,000) | AID 588664; in the data active = inhibition above about 5%, passing the limit was not always enough
UBC13 polyUb: inhibitors of human UBC13 polyubiquitin chain formation; P61088; TR-FRET; inhibition, % at 20 µM; actives 0.47% (n = 330,000); in the data active = inhibition above about 45%, passing the limit was not always enough; inconclusive = no clear call, values can overlap the other calls
PREPL inh: inhibits the human prolyl oligopeptidase-like enzyme | Q4J6C6 | recombinant PREPL, fluorescence polarization activity-based probe | inhibition, % at 5.96 µM | actives 0.68% (n = 320,000) | AID 2751; in the data active = inhibition above about 43%
ALR H2O2 inh: blocks human ALR sulfhydryl oxidase activity | P55789 | purified ALR, DTT oxidation, H2O2 HRP-luminol luminescence | inhibition, % (no concentration beside the values) | actives 3.8% (n = 290,000) | AID 485317;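 active = mean replicate inhibition above about 79%, with every replicate also reaching it, limit read from the data; inconclusive = only one of the two criteria met; inactive = mean below limit and not every replicate reaching it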
Target sequence (P55789 whole entry, looked up): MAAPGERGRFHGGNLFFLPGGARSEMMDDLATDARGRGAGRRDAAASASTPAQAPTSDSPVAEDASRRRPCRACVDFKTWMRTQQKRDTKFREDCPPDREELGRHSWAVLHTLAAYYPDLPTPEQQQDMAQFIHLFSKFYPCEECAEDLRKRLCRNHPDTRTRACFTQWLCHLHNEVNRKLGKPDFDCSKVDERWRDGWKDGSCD
RBBP9 inhibitor: blocks human serine hydrolase RBBP9 | O75884 | recombinant RBBP9, FP-Rh probe fluorescence polarization | inhibition, % at 7.94 µM | actives 0.2% (n = 220,000) | AID 1515;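 active = inhibition above the campaign mean of all tested compounds plus 3 SD, cut at about 14% in these data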
Target sequence (O75884 whole entry, looked up): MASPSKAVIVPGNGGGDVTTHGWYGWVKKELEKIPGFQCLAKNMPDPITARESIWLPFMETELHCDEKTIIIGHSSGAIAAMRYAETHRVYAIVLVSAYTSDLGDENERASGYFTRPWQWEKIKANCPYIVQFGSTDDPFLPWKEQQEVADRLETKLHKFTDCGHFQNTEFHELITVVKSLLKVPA
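Assay system: recombinant human RBBP9; Reagent: Serine-hydrolase probe FP-Rh, 375 nM pre-mixing; Doses: 7.94 µM single dose, 0.794% DMSO; Incubation: 30 min then 45 min, 25 °C; Detection: fluorescence polarization (mP), excitation 525 nm, emission 598 nm; Evaluation: percent inhibition from mP, scaled between DMSO and no-protein wells.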
SUMO HTRF inh: SUMOylation inhibition | P63279 | HTRF SUMOylation assay, SAE1/SAE2 + UBC9, in vitro | inhibition, % at 35 µM | actives 0.36% (n = 290,000) | AID 2006; in the data active = inhibition above about 50%, passing the limit was not always enough; inconclusive = no clear call, values can overlap the other calls
Target sequence (P63279 whole entry, looked up): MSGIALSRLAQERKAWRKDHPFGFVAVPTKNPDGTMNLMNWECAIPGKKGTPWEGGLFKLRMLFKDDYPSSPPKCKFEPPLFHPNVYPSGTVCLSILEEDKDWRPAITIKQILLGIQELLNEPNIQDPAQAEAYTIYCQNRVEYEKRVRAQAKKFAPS
Hits are given with their value; . = inactive; ? = inconclusive; / = no result given.

SMILES	Rin1-Abl PPI inh	UBC13 polyUb	PREPL inh	ALR H2O2 inh	RBBP9 inhibitor	SUMO HTRF inh
CCCc1cc(=O)[nH]c(SCc2csc(-c3ccccc3)n2)n1	.	.	.	99	.	.
COc1ccc(Nc2cccc(Cl)c2)c(C(=O)O)c1	.	.	.	98.4	.	.
CCOc1ccc(S(=O)(=O)NNS(=O)(=O)c2ccc(C)cc2C)cc1	.	.	.	99	/	.
CCC(=O)OCCNc1cc(SCCC(=O)OC)c2nonc2c1[N+](=O)[O-]	.	.	.	.	.	63.4
COCCNC(=S)Nc1ccc2nc(N3CCCC3)cc(C)c2c1	.	.	.	.	.	.
O=C(Nc1nc(=O)n(C(=O)c2cccc(C(F)(F)F)c2)s1)c1ccccc1	.	.	.	97	.	.
O=C(OCc1cc(=O)n2ccsc2n1)C1(c2ccccc2)CC1	.	/	/	/	/	/
O=C(CSc1ccc2ccccc2c1)NCCc1ccc(O)c(O)c1	.	.	.	99	.	.
CCCCNC(=O)CSc1nc(CCC)nc2ccccc12	.	.	.	.	.	.
Cc1nn(Cc2noc(C(=O)NCc3ccccn3)n2)c(C)c1Br	.	.	.	.	/	.
CC(=O)Nc1cccc(NC(=O)CCc2ccccc2)c1	.	.	.	.	.	.
COc1cc2c(cc1OC)C(c1ccccc1)N(C(=O)C(C)(C)C)CC2 (centres undefined)	.	.	/	/	/	.
Cc1ccc(NC2CNC(=O)NC2=O)cc1C (centres undefined)	.	/	/	/	/	/
COCC(=O)N(Cc1cc2cc(C)ccc2[nH]c1=O)c1cccc(C)c1C	.	.	.	82	/	.
O=C(c1ccc(Br)cc1)c1cc2ccc(O)cc2oc1=O	.	.	.	96.8	/	.
Nc1ccccc1C(O)(Cc1ccccc1)c1ccccc1 (centres undefined)	.	.	.	99	/	.
COc1ccc(-n2c(=O)c3c4c(sc3n3c(=S)[nH]nc23)COC(C(C)C)C4)cc1 (centres undefined)	.	.	.	97	.	.
O=C(NCc1ccccc1Cl)c1ccc(CS(=O)Cc2ccc(Cl)cc2)o1 (centres undefined)	.	.	.	.	/	.
Cc1ccc(-c2nc(NCc3ccco3)n(C(=O)c3ccco3)n2)cc1	.	.	.	/	.	.
O=C(O)Cc1sc(-c2ccccc2Cl)nc1-c1ccccc1	.	.	.	99	.	.
CC1(c2nnc(Cc3ccccc3)o2)CC(c2cccc(F)c2)=NO1 (centres undefined)	.	.	.	.	/	/
O=C(CCn1c(=S)[nH]c2ccccc2c1=O)N1CCOCC1	.	.	.	85.4	.	.
CC1CCN(CC(=O)N2c3ccccc3CCc3ccccc32)CC1	.	.	.	84	.	.
CCOC(=O)c1ccc(N2C(=O)CC(Sc3nnc(C)s3)C2=O)cc1 (centres undefined)	.	.	.	91	.	.
O=C(CCN1CCCCO1)N1CCCC(Nc2cccc(F)c2)C1 (centres undefined)	.	.	.	.	/	.
SMILES	Rin1-Abl PPI inh	UBC13 polyUb	PREPL inh	ALR H2O2 inh	RBBP9 inhibitor	SUMO HTRF inh
CC(=O)c1cccc(-n2nnnc2SCC(=O)Nc2cc(C)on2)c1	.	.	.	.	/	.
COc1ccc(CCNC(=O)c2cc(-c3cc(C)ccc3O)n[nH]2)cc1OC	.	.	.	96	.	.
O=c1cc(CO)oc(C(Nc2ccccn2)c2ccc(F)cc2)c1O (centres undefined)	.	.	.	98	.	.
CN(/C=C/C(=C\C=[N+](C)c1ccccc1)OCCCS(=O)(=O)[O-])c1ccccc1	.	.	.	/	.	.
O=C(Nc1ccc(O)cc1)/C(=C/c1ccco1)NC(=O)c1ccccc1	.	.	.	99	.	.
Cc1nc(NC(=O)CN2CCN(c3cccc(Cl)c3)CC2)sc1C(=O)N(C)C	.	.	.	.	/	.
CCOc1ccccc1OCC(=O)Nc1ccc(S(=O)(=O)Nc2nc(C)cc(C)n2)cc1	.	.	.	94.7	.	.
Cc1ccc(-c2nc(CSCC(=O)N3CCCC3)c(C)o2)cc1	.	.	.	99	.	.
CCNC(=O)C1CCCN(C(=O)c2ccco2)CC1 (centres undefined)	.	/	/	/	/	/
COC(=O)Nc1ccc(S(=O)(=O)N2CCC(C(=O)N(C)C3CCCCC3)CC2)cc1	.	.	.	92	.	.
Cc1ccc(NC(=O)C(Nc2cccc(C)c2)c2ccccc2)cc1 (centres undefined)	.	.	.	.	.	.
N#C/C(=C(/O)CN1CCOCC1)c1nc(-c2ccccc2)cs1	.	.	.	.	.	.
C/C=C/c1ccc(OCC(=O)Nc2cc(S(=O)(=O)N3CCOCC3)ccc2N2CCCC2)c(OC)c1	.	.	.	/	/	/
COc1ccc2c(COC(=O)[C@@H]3CCCN3S(=O)(=O)c3ccc(Cl)cc3)cc(=O)oc2c1	.	.	/	/	/	/
COc1cc(NC(=O)CSc2nc(=O)n(CCN3CCOCC3)c3c2CCC3)cc(OC)c1	.	.	.	97	/	/
O=C(CN1CCN(Cc2ccccc2)CC1)Nc1ccc([N+](=O)[O-])cc1C(=O)Nc1ccccc1F	.	.	43.1	.	.	.
CCC1(c2ccccc2)NC(=S)N(c2ccc(C)cc2)N1 (centres undefined)	.	.	.	94	.	.
COc1cccc(C(=O)N(Cc2ccc(N(C)C)cc2)C2CCS(=O)(=O)C2)c1 (centres undefined)	.	.	.	88	.	.
Cc1ccc(N2CC(C(=O)Nc3cccc(C(=O)NC4CC4)c3)CC2=O)cc1 (centres undefined)	.	.	.	/	/	/
CC(C)CCOc1ccc(CO[C@@H]2[C@H]3OC(C)(C)O[C@H]3O[C@@H]2C(O)CO)cc1 (some centres undefined)	.	.	.	87	/	.
CCOC(=O)C1=CCN(S(=O)(=O)c2ccccc2C)C1c1ccc(F)cc1 (centres undefined)	.	/	/	/	/	/
COc1ccc(N2C(=O)CSC2c2ccc([N+](=O)[O-])cc2)cc1 (centres undefined)	.	.	.	98	/	.
Cn1c(=O)oc2cc(S(=O)(=O)CCC(=O)N3CCN(c4ccccc4)CC3)ccc21	.	.	.	.	/	.
CN(CCCNC(=O)CCC(=O)N1CCOc2ccc(Cl)cc21)Cc1ccccc1	.	.	.	93	/	.
COc1ccc(-c2coc3cc(O)ccc3c2=O)cc1O	.	.	.	77	.	.
SMILES	Rin1-Abl PPI inh	UBC13 polyUb	PREPL inh	ALR H2O2 inh	RBBP9 inhibitor	SUMO HTRF inh
O=c1c2ccc(Cl)cc2[nH]c(=S)n1CCCN1CCOCC1	.	.	.	94.7	.	.
COC(=O)c1cc2c(n1S(=O)(=O)c1ccc(C)cc1)C(=O)C(=O)c1[nH]cc(C(=O)OCc3ccccc3)c1-2	.	/	/	/	/	/
CC1CCCC(C)N1C(=O)c1cc2ncc(CCCl)cn2n1 (centres undefined)	.	.	.	.	.	.
CCN1CCc2c(sc(N)c2C#N)C1	.	.	.	/	.	.
COC(=O)[C@@H](N)Cc1ccc(O)c(O)c1	.	.	.	97.6	/	/
Cc1ccc2sc(NNC(=O)C3=COCCO3)nc2c1C	.	.	.	99	.	.
Nc1ccc2c(c1)-c1ccccc1S(=O)(=O)N2	.	.	.	99.8	.	.

Screens: PubChem, several laboratories
